{
  "source": "ChEMBL document CHEMBL1142583",
  "about": "“Cytotoxic flavonol glycosides from Triplaris cumingiana” (2005)",
  "format_in_all_cases": "functional",
  "key": {"[1]": {"tested_on": "MCF7", "assay": "Cytotoxicity against human MCF7 cell", "how_it_was_run": "(§1)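 Human cancer cell panel: MCF-7 (breast), H-460 (lung) and SF-268 (central nervous system), run by the Monks et al. protocol; adriamycin served as the reference compound.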"}, "[2]": {"tested_on": "NCI-H460", "assay": "Cytotoxicity against human H460 cells", "how_it_was_run": "as §1"}, "[3]": {"tested_on": "SF-268", "assay": "Cytotoxicity against human SF-268 cells", "how_it_was_run": "as §1"}},
  "data": [
    {"molecule": "O=C(OC[C@H]1O[C@@H](Oc2c(-c3ccc(O)c(O)c3)oc3cc(O)cc(O)c3c2=O)[C@H](O)[C@@H](O)[C@@H]1OC(=O)c1cc(O)c(O)c(O)c1)c1cc(O)c(O)c(O)c1", "values": [
      {"measurement": "GI50", "setting": "[1]", "value": "> 10", "unit": "µg/mL"},
      {"measurement": "GI50", "setting": "[2]", "value": 3, "unit": "µg/mL"},
      {"measurement": "GI50", "setting": "[3]", "value": "> 10", "unit": "µg/mL"}
    ]},
    {"molecule": "O=C(OC[C@H]1O[C@@H](Oc2c(-c3ccc(O)c(O)c3)oc3cc(O)cc(O)c3c2=O)[C@H](O)[C@@H](O)[C@@H]1O)c1cc(O)c(O)c(O)c1", "values": [
      {"measurement": "GI50", "setting": "[1]", "value": "> 10", "unit": "µg/mL"},
      {"measurement": "GI50", "setting": "[2]", "value": "> 10", "unit": "µg/mL"},
      {"measurement": "GI50", "setting": "[3]", "value": "> 10", "unit": "µg/mL"}
    ]},
    {"molecule": "O=C(OC[C@@H]1O[C@@H](Oc2c(-c3ccc(O)cc3)oc3cc(O)cc(O)c3c2=O)[C@H](O)[C@H]1O)c1cc(O)c(O)c(O)c1", "values": [
      {"measurement": "GI50", "setting": "[1]", "value": 9, "unit": "µg/mL"},
      {"measurement": "GI50", "setting": "[2]", "value": "> 10", "unit": "µg/mL"},
      {"measurement": "GI50", "setting": "[3]", "value": "> 10", "unit": "µg/mL"}
    ]},
    {"molecule": "O=C(OC[C@@H]1O[C@@H](Oc2c(-c3ccc(O)c(O)c3)oc3cc(O)cc(O)c3c2=O)[C@H](O)[C@H]1O)c1cc(O)c(O)c(O)c1", "values": [
      {"measurement": "GI50", "setting": "[1]", "value": 1.4, "unit": "µg/mL"},
      {"measurement": "GI50", "setting": "[2]", "value": 1.2, "unit": "µg/mL"},
      {"measurement": "GI50", "setting": "[3]", "value": 2.3, "unit": "µg/mL"}
    ]},
    {"molecule": "O=c1c(O)c(-c2ccc(O[C@@H]3O[C@@H](CO)[C@H](O)[C@H]3O)c(O)c2)oc2cc(O)cc(O)c12", "values": [
      {"measurement": "GI50", "setting": "[1]", "value": 9.1, "unit": "µg/mL"},
      {"measurement": "GI50", "setting": "[2]", "value": 7.3, "unit": "µg/mL"},
      {"measurement": "GI50", "setting": "[3]", "value": "> 10", "unit": "µg/mL"}
    ]}
  ]
}
